One series deals with cancer cell lines. In kind it is cell-based. The conditions noted are these: for antiproliferative activity: text summary of Tables 1–3; for activity relative to 47: IC50 values of Table 4; for IC50: read-out: activity/potency range across cancer cell lines.
Series [1] in a line: Aqueous solubility, Multiscreen solubility filter plate with LC-MS/MS. The format is physicochemical. The conditions noted are these: for solubility compared with compound 1: Figure 3.
The test system of the next series is PC-3. Kind of series: SRB cytotoxicity assay, PC-3 prostate cancer cells. The format is cell-based, human. Conditions: read-out: IC50 ± SEM, PC-3. (The SRB assay estimates cell density from bound dye.)
The subject of the next series is LNCaP. Kind of series: SRB cytotoxicity assay, LNCaP prostate cancer cells. The format is cell-based, human. The conditions noted are these: read-out: IC50 ± SEM, LNCaP.
A further series deals with B16-F1. Kind of series: SRB cytotoxicity assay, B16-F1 mouse melanoma cells. In kind it is cell-based. The conditions noted are these: read-out: IC50 ± SEM, B16-F1, 96 h treatment.
A further series has as its system A375. Description: SRB cytotoxicity assay, A375 melanoma cells. The format is cell-based, human. Conditions: read-out: IC50 ± SEM, A375, 96 h treatment.
The subject of another series is WM-164. Description: SRB cytotoxicity assay, WM-164 melanoma cells. In kind it is cell-based, human. Conditions: read-out: IC50 ± SEM, WM-164, 96 h treatment.
The test system of the next series is DU 145. Description: SRB cytotoxicity assay, DU 145 prostate cancer cells. In kind it is cell-based, human. The conditions noted are these: read-out: IC50 ± SEM, DU 145.
The test system of the next series is PPC-1. Description: SRB cytotoxicity assay, PPC-1 prostate cancer cells. The conditions noted are these: read-out: IC50 ± SEM, PPC-1. In kind it is cell-based, human.
The subject of another series is Bovine brain tubulin. Description: In vitro tubulin polymerization assay. The format is biochemical. The conditions noted are these: 5 µM compound, 20 min incubation. An outline of the steps: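 Bovine brain tubulin (0.4 mg, >97% pure) combined with test compound in general tubulin buffer (80 mM PIPES, 2.0 mM MgCl₂, 0.5 mM EGTA, 1 mM GTP, pH 6.9) at 37 °C. Polymerization tracked as A340 read every 1 min over 20 min. Inhibition expressed against vehicle.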

Series [2] in a line: Rat pharmacokinetic study. The format is in vivo, Sprague–Dawley rats. The conditions noted are these: 10 mg/kg.

Read-outs that look alike come from different tables or passages of the source.

`CNCc1ccc(-c2nc(C(=O)c3cc(OC)c(OC)c(OC)c3)cs2)cc1.Cl` [Compound 40, (2-(4-((Methylamino)methyl)phenyl)thiazol-4-yl)(3,4,5-trimeth-oxyphenyl)methanone Hydrochloride]: the “antiproliferative activity” value in the series on cancer cell lines was “abrogated activity”.

With `COc1cc(C(=O)c2csc(Nc3ccccc3)n2)cc(OC)c1OC` [Compound 45a, (2-(Phenylamino)thiazol-4-yl)(3,4,5-trimethoxyphenyl)methanone], the “solubility compared with compound 1” value in [1] (PBS) is given as “improved solubility”. In the series with cancer cell lines, the “activity relative to 47” value is “over 20 fold” and the IC50 was in the range of 0.035 to 0.065 µM.

With `CO/N=C(\c1cc(OC)c(OC)c(OC)c1)c1csc(-c2ccccc2)n1` [Compound 13d, (E)-(2-Phenylthiazol-4-yl)(3,4,5-trimethoxyphenyl)methanone O-Methyl Oxime], the IC50 in the series with PC-3 (Homo sapiens, PC-3, 96 h) is above 10 µM; in the series on LNCaP (Homo sapiens, LNCaP, 96 h), above 10 µM.

Consider “(Z)-2-Phenyl-4-(3,4,5-trimethoxystyryl)thiazole [Compound 20]”, for which the IC50 in the series with B16-F1 is 11 ± 2.8 µM; in the series on A375 it was 46.5 ± 23.3 µM; in the series on WM-164 it was 10.6 ± 5.8 µM; in the series on DU 145 (SRB assay, 96 h treatment) it was above 10 µM; in the series with PC-3 (SRB assay, 96 h treatment) it was above 10 µM; in the series on LNCaP (SRB assay, 96 h treatment), above 10 µM. In the series on PPC-1 (SRB assay, 96 h treatment), the IC50 was above 10 µM. Further, the “antiproliferative activity” value in the series with cancer cell lines is reported as “lost activity”.

As for `COc1cc(C(=O)c2csc(-c3ccc4[nH]ccc4c3)n2)cc(OC)c1OC` [Compound 36, (2-(1H–Indol-5-yl)thiazol-4-yl)(3,4,5-trimethoxyphenyl)methanone], in the series on Bovine brain tubulin, the “inhibition of tubulin polymerization as compared to vehicle” value is on record as 69%.

Turning to `COc1cc(/C(=N\C#N)c2csc(-c3ccccc3)n2)cc(OC)c1OC` [Compound 16, N-((2-Phenylthiazol-4-yl)(3,4,5-trimethoxyphenyl)methylene)cyanamide], the IC50 in the series with cancer cell lines lay within 0.02 to 0.06 µM.

For “N-(3,4,5-Trimethoxyphenyl)biphenyl-3-sulfinamide [Compound 26]”, the IC50 in the series on B16-F1 is above 10 µM; in the series on A375, above 10 µM; in the series on WM-164, above 10 µM; with DU 145 (SRB assay, 96 h treatment) it was above 10 µM; with PC-3 (SRB assay, 96 h treatment), above 10 µM; in the series on LNCaP (SRB assay, 96 h treatment), above 10 µM. In addition, the IC50 in the series on PPC-1 (SRB assay, 96 h treatment) was above 10 µM.

In the case of `COc1cc(C(=O)c2cccc(-c3ccccc3)c2)cc(OC)c1OC` [Compound 9a, Biphenyl-3-yl(3,4,5-trimethoxyphenyl)methanone], the “antiproliferative activity” value in the series on cancer cell lines is given as “hundreds of nanomolar range”.

As to `COc1cc(C(=O)c2csc(-c3ccc(CN(C)C)cc3)n2)cc(OC)c1OC.Cl` [Compound 42, (2-(4-((Dimethylamino)methyl)phenyl)thiazol-4-yl)(3,4,5-trimeth-oxyphenyl)methanone Hydrochloride], in the series on cancer cell lines, the “antiproliferative activity” value was “abrogated activity”.

On to `COc1cc(C(=O)C2COC(c3ccccc3)=N2)cc(OC)c1OC` (stereo in doubt) [Compound 5, (2R)-(2-Phenyl-4,5-dihydro-oxazol-4-yl)-(3,4,5-trimethoxy-phenyl)-methanone], for which the “antiproliferative activity” value in the series on cancer cell lines was “hundreds of nanomolar range”.

Regarding `COc1cc(/C(=N\N)c2csc(-c3ccccc3)n2)cc(OC)c1OC` [Compound 14b, (E)-4-(Hydrazono(3,4,5-trimethoxyphenyl)methyl)-2-phenylthiazole], the IC50 in the series with DU 145 (Homo sapiens, DU-145, 96 h) came to 1.21 µM.

Take `COc1cc(C(=O)c2cc(-c3ccccc3)n[nH]2)cc(OC)c1OC` [Compound 9f, (3-Phenyl-1H–pyrazol-5-yl)(3,4,5-trimethoxyphenyl)methanone]: the “antiproliferative activity” value with cancer cell lines was “hundreds of nanomolar range”.

Consider `COc1cc(C(=O)c2coc(-c3ccccc3)n2)cc(OC)c1OC` [Compound 6, (2R)-(2-Phenyl-oxazol-4-yl)-(3,4,5-trimethoxy-phenyl)-methanone], for which the “antiproliferative activity” value in the series on cancer cell lines was “hundreds of nanomolar range”.

“Biphenyl-3-yl(3,4,5-trimethoxyphenyl)sulfane [Compound 23]”: the IC50 in the series on B16-F1 is 2.4 ± 0.9 µM; in the series on A375 it was 1.6 ± 0.4 µM; in the series on WM-164, 2 ± 1.2 µM; in the series with DU 145 (SRB assay, 96 h treatment) it was above 10 µM; with PC-3 (SRB assay, 96 h treatment) it was above 10 µM; with LNCaP (SRB assay, 96 h treatment), 2.3 ± 0.2 µM. For the same compound, the IC50 in the series with PPC-1 (SRB assay, 96 h treatment) stood at 2.3 ± 0.1 µM.

Take `COc1cc(C(=O)c2csc(Nc3ccc(C)cc3)n2)cc(OC)c1OC.Cl` [Compound 46b, (2-(p-Tolylamino)thiazol-4-yl)(3,4,5-trimethoxyphenyl)methanone Hydrochloride Salt]: in the series on cancer cell lines, the “activity relative to 47” value is reported as “over 20 fold” and the IC50 lay within 0.035 to 0.065 µM.

In the case of “3-(3,4,5-Trimethoxyphenylsulfonyl)biphenyl [Compound 24]”, the IC50 with B16-F1 was above 10 µM; with A375, above 10 µM; in the series with WM-164 it was above 10 µM; in the series on DU 145 (SRB assay, 96 h treatment), above 10 µM; in the series on PC-3 (SRB assay, 96 h treatment) it was above 10 µM; with LNCaP (SRB assay, 96 h treatment), above 10 µM. Moreover, in the series on PPC-1 (SRB assay, 96 h treatment), the IC50 is above 10 µM.

As for “(E)-2-Phenyl-4-(3,4,5-trimethoxystyryl)thiazole [Compound 21]”, the IC50 with B16-F1 was 32.8 ± 13 µM; in the series on A375, above 100 µM; with WM-164, 30.8 ± 12 µM; in the series on DU 145 (SRB assay, 96 h treatment), above 10 µM; with PC-3 (SRB assay, 96 h treatment), above 10 µM; in the series on LNCaP (SRB assay, 96 h treatment), above 10 µM. The IC50 in the series with PPC-1 (SRB assay, 96 h treatment) is above 10 µM. For the same compound, the “antiproliferative activity” value in the series on cancer cell lines is given as “lost activity”.

Regarding `COc1cc(C(=O)N2CCC(c3ccccc3)CC2)cc(OC)c1OC` [Compound 9i, (4-Phenylpiperidin-1-yl)(3,4,5-trimethoxyphenyl)methanone], the “antiproliferative activity” value in the series with cancer cell lines is recorded as “totally abolished activity”.

Turning to `CO/N=C(/c1cc(OC)c(OC)c(OC)c1)c1csc(-c2ccccc2)n1` [Compound 13c, (Z)-(2-Phenylthiazol-4-yl)(3,4,5-trimethoxyphenyl)methanone O-Methyl Oxime], in the series with PPC-1 (Homo sapiens, PPC-1, 96 h), the IC50 is above 10 µM.

Consider “3-(3,4,5-Trimethoxyphenylsulfinyl)biphenyl [Compound 25]”, for which the IC50 was above 10 µM in the series on B16-F1; above 10 µM with A375; above 10 µM with WM-164; above 10 µM in the series on DU 145 (SRB assay, 96 h treatment); above 10 µM in the series on PC-3 (SRB assay, 96 h treatment); above 10 µM in the series on LNCaP (SRB assay, 96 h treatment). The IC50 in the series on PPC-1 (SRB assay, 96 h treatment) was above 10 µM.

On to `COc1cc(C(=O)c2csc(Nc3ccc(F)cc3)n2)cc(OC)c1OC.Cl` [Compound 46c, (2-(p-Fluorophenylamino)thiazol-4-yl)(3,4,5-trimethoxyphenyl)-methanone Hydrochloride Salt], for which the “increased exposure (AUC) by the oral route as compared to 1” value in series [2] was “more than 4.3 fold”.

For `COc1cc(C(=O)c2csc(Nc3ccc(F)cc3)n2)cc(OC)c1OC` [Compound 45c, (2-(p-Fluorophenylamino)thiazol-4-yl)(3,4,5-trimethoxyphenyl)-methanone], the “solubility compared with compound 1” value in [1] (PBS) is reported as “improved solubility”. Besides, the IC50 in the series on cancer cell lines was in the range of 0.035 to 0.065 µM.

By solubility is commonly meant the dissolved amount per volume that the medium holds. On to `COc1cc(C(=O)c2csc(-c3ccc(CN)cc3)n2)cc(OC)c1OC.Cl` [Compound 39, (2-(4-(Aminomethyl)phenyl)thiazol-4-yl)(3,4,5-trimethoxyphenyl)-methanone Hydrochloride], for which the “increase in solubility compared with compound 1” value in [1] (PBS, HCl salt) is “over 35 fold”. The compound further had a solubility at […] in series [1] (phosphate buffered saline (PBS) buffer, pH 7.4) of at least 35 µg/mL.

`COc1cc(C(=O)c2csc(-c3ccccc3)n2)cc(OC)c1OC` [Compound 1]: the IC50 in the series with PC-3 (Homo sapiens, PC-3, 96 h) was determined as 0.021 ± 0.001 µM; in the series with PPC-1 (Homo sapiens, PPC-1, 96 h) it was 0.043 ± 0.005 µM.

`COc1cc(/C(=N/O)c2csc(-c3ccccc3)n2)cc(OC)c1OC` [Compound 13a, (Z)-(2-Phenylthiazol-4-yl)(3,4,5-trimethoxyphenyl)methanoneOxime]: the “activity of syn-isomer relative to anti isomer 13b” value with cancer cell lines (13a vs 13b) is on record as 10 fold.

These data come from paper PMC4755333 (Journal of medicinal chemistry, 2011).
